Published values of several laboratories.
Compare with care: the assays were run in different laboratories.
Target: D(3) dopamine receptor (DRD3, Homo sapiens, UniProt P35462)
Tested at: 10 µM

`N#CN1CC[C@H](C(=O)Nc2nc3c(s2)CN(C(=O)CN=[N+]=[N-])CC3)C1` has an inhibition of -2.14% (ligand displacement).
`CCN(CC)c1ccc(C2Nc3ccc(C(=O)c4ccccc4)cc3NC3=C2C(=O)CC(C)(C)C3)cc1` (stereo not shown) has an inhibition of 12% (ligand displacement, radioligand).
`N#Cc1cc(Cn2c(N3CCCC3)nc3ccccc32)ccc1F` gave an inhibition of 39.3% (ligand displacement).
`COc1cccc(N2CCN(C3CC(=O)N(c4cccc(OC)c4)C3=O)CC2)c1` (stereo not shown) has an inhibition of -37.6% (enzyme activity, inhibitor).
`CCN(Cc1ccccc1C(F)(F)F)C(=O)C1CCN(S(=O)(=O)c2ccc3[nH]ncc3c2)CC1` gave an inhibition of 23% (ligand displacement, radioligand).
`COc1ccc(-c2ccc(CNCC(O)c3ccccc3)o2)cc1Cl` (stereo not shown) gave an inhibition of 12.1% (enzyme activity, inhibitor).
For `O=C(c1ccc(F)cc1)N(Cc1ccccc1)C1CCCCC1`, the inhibition was 8% (cell-free assay).
With `CN([C@@H]1CCc2c(CC(=O)O)c3ccccc3n2C1)S(=O)(=O)c1ccc(F)cc1` the inhibition was -4.25% (ligand displacement).
The inhibition of `Nc1nonc1C(=O)NCCNCc1cccc(OCc2ccccc2F)c1` is reported as 4.3% (enzyme activity, inhibitor).
`CCCNc1nc2ccccc2n1Cc1ccc(Cl)cc1` gave an inhibition of 40.8% (ligand displacement).
